For assay [1], the target named is Bcl-xL (Homo sapiens, UniProt Q07817). The assay is described as follows: fluorescence polarization. In kind it is binding.
The target of assay [2] is Human Mcl-1 (Homo sapiens, UniProt Q07820). The assay can be described thus: fluorescence polarization. In kind it is binding. To be noted: for Mcl-1 potency relative to initial hit 1 (in words): SAR of phenyl region.
Assay [3] relates to several cell lines derived from various human malignancies. The assay can be described thus: antiproliferative activity across several cell lines. Format: cell-based. Put shortly:
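Cells at 2.5 × 10⁵ cells/mL in 384-well plates; suspension lines in RPMI-1640/10% FBS (mouse lines plus β-mercaptoethanol), adherent lines in DMEM/10% FBS. Seven 2-fold dilutions from 5 µM or 20 µM top; DMSO top 0.2%. 37°C, 48 h; PrestoBlue read-out. Media background subtracted; viability normalized to cells-only wells (100%). Two independent triplicate runs (n=6) or three replicate experiments, by cell set.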

In assay [4] the target is CYP450 2D6 (Homo sapiens, UniProt P10635). The assay is described as follows: CYP450 inhibition 2D6. Format: in vitro ADME.
Sequence of CYP450 2D6 (P10635 whole entry): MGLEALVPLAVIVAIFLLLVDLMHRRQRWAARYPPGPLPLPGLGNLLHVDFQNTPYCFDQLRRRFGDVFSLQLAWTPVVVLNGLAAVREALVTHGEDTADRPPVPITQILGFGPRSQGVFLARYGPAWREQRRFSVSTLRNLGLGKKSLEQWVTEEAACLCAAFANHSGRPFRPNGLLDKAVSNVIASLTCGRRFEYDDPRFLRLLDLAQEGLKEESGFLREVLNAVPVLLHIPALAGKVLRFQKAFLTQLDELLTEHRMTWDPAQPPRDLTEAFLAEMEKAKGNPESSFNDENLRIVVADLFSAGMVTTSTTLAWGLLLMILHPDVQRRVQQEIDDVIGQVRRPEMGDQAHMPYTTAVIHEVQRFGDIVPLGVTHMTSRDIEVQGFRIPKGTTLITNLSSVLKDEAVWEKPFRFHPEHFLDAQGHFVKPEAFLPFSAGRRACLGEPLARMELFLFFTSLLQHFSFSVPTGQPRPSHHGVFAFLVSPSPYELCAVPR
The subject of assay [5] is Mcl1-1780. The assay can be described thus: cytochrome c release determination. In kind it is cell-based, mouse. The following applies: Mcl1-1780 compared with Bcl2-1863, 2 hours.
Assay [6] deals with SUDHL-6. The assay can be described thus: cytochrome c release determination. Format: cell-based, human. To be noted: SUDHL-6, 2 hours, 20µM EU-5346 or 100µM Puma.
Assay [7] has as its target CYP450 2C9 (Homo sapiens, UniProt P11712). The assay is described as follows: CYP450 inhibition 2C9. In kind it is in vitro ADME.
The target of assay [8] is T1, CYP450 1A2 (Homo sapiens, UniProt P05177).
T1 sequence (P05177 1-516): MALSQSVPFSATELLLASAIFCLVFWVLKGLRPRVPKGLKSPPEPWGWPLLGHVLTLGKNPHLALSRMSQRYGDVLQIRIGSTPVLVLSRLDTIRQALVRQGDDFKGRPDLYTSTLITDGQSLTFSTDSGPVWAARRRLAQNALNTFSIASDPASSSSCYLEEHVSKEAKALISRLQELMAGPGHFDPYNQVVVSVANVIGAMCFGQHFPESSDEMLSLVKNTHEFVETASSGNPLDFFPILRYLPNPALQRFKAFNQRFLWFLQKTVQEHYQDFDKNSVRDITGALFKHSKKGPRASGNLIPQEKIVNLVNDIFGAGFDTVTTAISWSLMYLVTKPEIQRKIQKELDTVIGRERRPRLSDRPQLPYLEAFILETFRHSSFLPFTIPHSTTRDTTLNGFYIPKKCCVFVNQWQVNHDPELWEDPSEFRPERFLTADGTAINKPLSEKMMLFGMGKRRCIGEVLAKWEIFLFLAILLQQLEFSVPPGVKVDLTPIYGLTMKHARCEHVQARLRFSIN
The assay can be described thus: CYP450 inhibition 1A2.

The target in assay [9] is CYP450 3A4 (Homo sapiens, UniProt P08684). The assay can be described thus: CYP450 inhibition 3A4. In kind it is in vitro ADME.
Sequence of CYP450 3A4 (P08684 whole entry): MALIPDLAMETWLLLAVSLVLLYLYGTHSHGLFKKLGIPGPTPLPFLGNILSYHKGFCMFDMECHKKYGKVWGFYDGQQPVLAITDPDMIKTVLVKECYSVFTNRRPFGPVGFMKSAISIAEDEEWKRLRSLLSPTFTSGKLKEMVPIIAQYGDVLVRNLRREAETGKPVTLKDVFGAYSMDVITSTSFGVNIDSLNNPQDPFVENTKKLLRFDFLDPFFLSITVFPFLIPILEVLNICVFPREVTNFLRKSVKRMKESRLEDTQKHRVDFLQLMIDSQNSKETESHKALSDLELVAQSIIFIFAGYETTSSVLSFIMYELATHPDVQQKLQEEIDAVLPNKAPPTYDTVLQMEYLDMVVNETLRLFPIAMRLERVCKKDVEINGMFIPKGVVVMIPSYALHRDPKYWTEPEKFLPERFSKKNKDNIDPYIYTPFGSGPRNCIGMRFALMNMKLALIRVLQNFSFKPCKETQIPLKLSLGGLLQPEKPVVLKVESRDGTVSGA
For assay [10], the system named is Mcl1-1780. The assay is described as follows: Annexin V apoptosis assay. Format: cell-based, mouse. To be noted: Mcl1-1780, 16 hours, 0.15 µM-40 µM.
Assay [11] concerns Mcl1-1780. The assay can be described thus: nuclear apoptosis determination. Format: cell-based, mouse. To be noted: Mcl1-1780, 24 hours.
For assay [12], the system named is SUDHL-10. The assay can be described thus: cytochrome c release determination. Format: cell-based, human. The following applies: SUDHL-10, 2 hours, 20µM EU-5346 or 100µM Puma.
The test system of assay [13] is SUDHL-8. The assay is described as follows: cytochrome c release determination. Format: cell-based, human. To be noted: SUDHL-8, 2 hours, 20µM EU-5346 or 100µM Puma.
Assay [14] concerns Bcl2-1863. The assay can be described thus: Annexin V apoptosis assay. In kind it is cell-based, mouse. To be noted: Bcl2-1863, 16 hours, 0.15 µM-40 µM.
The subject of assay [15] is Bcl2-1863. The assay can be described thus: nuclear apoptosis determination. In kind it is cell-based, mouse. The following applies: Bcl2-1863, 24 hours.

Sequence of Human Mcl-1 (Q07820 1-327 limits assumed): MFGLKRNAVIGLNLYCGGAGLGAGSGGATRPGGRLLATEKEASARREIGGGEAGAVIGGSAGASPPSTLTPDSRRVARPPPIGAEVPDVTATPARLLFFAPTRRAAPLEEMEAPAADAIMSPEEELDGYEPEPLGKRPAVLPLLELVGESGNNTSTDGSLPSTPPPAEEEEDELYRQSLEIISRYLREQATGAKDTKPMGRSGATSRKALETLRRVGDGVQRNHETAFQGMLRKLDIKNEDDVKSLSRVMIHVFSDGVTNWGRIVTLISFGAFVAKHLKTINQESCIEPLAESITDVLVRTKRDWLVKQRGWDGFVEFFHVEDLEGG
Sequence of Bcl-xL (Q07817 1-209 limits assumed): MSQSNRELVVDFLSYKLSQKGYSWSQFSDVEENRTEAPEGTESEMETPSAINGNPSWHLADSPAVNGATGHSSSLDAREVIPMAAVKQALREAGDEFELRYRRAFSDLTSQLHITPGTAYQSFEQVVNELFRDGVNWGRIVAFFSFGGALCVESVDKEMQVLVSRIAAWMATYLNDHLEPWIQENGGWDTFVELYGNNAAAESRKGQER
Sequence of CYP450 2C9 (P11712 whole entry): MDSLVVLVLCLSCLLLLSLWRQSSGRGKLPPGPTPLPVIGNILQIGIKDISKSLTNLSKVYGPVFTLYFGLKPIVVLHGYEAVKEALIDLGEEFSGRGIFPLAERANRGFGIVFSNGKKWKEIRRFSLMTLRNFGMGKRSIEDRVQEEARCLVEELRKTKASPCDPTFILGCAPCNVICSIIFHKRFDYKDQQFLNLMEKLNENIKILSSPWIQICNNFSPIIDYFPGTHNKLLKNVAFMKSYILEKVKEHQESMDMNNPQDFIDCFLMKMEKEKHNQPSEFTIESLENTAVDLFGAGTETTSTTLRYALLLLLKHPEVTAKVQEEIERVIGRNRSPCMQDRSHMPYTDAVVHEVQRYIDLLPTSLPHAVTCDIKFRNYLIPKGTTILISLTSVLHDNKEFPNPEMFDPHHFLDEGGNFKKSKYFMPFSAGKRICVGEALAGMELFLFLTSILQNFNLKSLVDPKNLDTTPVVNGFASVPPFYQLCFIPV

In the case of `O=C(O)COc1ccccc1C(Nc1ccccn1)c1cc(Cl)c2cccnc2c1O` (stereo not shown) [Compound 1], the “inhibition of Bcl-xL” value in [1] (at 100 µM) is reported as “no appreciable inhibition”. Also, in assay [2] (Mcl-1 versus Bcl-xL, FP assays), the “selectivity over Bcl-xL” value is listed as “greater than 40 fold”. In assay [3] (cell lines not specified), the “antiproliferative activity (in words)” value was “only modest antiproliferative activity”.
`COc1ccc(C(Nc2ccccn2)c2cc(Cl)c3cccnc3c2O)cc1` (stereo not shown) [Compound 6]: the “Mcl-1 potency relative to initial hit 1 (in words)” value in [2] was “enhanced potency”.
In the case of `Oc1c(C(Nc2ccccn2)c2ccco2)cc(Cl)c2cccnc12` (stereo not shown) [Compound 7], the “Mcl-1 potency relative to initial hit 1 (in words)” value in assay [2] is listed as “enhanced potency”.
Take `Cc1ccnc(NC(c2ccc(F)cc2)c2cc(Cl)c3cccnc3c2O)c1` (stereo not shown) [Compound 8]: the “Mcl-1 potency relative to initial hit 1 (in words)” value in assay [2] is reported as “five-fold more potent”.
A word on the IC50: it is the point on the concentration scale where inhibition reaches its midpoint. The term EC50 denotes the concentration giving half of the maximal effect. On to `CCN1CCN(C(c2ccc(C(F)(F)F)cc2)c2cc(Cl)c3cccnc3c2O)CC1` (stereo not shown) [Compound 9], for which the IC50 in [4] was over 10 µM; in assay [1] (read-out: Bcl-xL IC50, FP assay, GST-Bcl-xL, FITC-Bim) it was 40 µM; in assay [7], over 10 µM; in assay [8], over 10 µM; in assay [9], over 10 µM. Besides, the cytochrome c release result in assay [5] is on record as “significantly greater”; in [6], “greatest extent of cytochrome c release”; in assay [12] it was “significantly reduced”; in assay [13], “significantly reduced”. In addition, the EC50 in assay [3] (Homo sapiens, read-out: EC50 values, range over cell lines) was 0.3 to 15 µM. Moreover, in assay [3] (Mcl1-1780, Bcl2-1863, SUDHL-6, NCIH929), the “efficacy in cellular proliferation assays (in words)” value is given as “low micromolar efficacy”. Further, the “percent of Annexin V positive cells” value is “greater in Mcl1-1780 than in Bcl2-1863” in assay [10] and “displayed dose-dependency” in assay [14]. Also, in [11], the “induction of nuclear apoptosis / reduced viability (DAPI)” value is on record as “reduces viability with a marked preference”.
On to `CC1(C)CCC(c2ccc(Cl)cc2)=C(CN2CCN(c3ccc(C(=O)NS(=O)(=O)c4ccc(N[C@H](CCN5CCOCC5)CSc5ccccc5)c(S(=O)(=O)C(F)(F)F)c4)cc3)CC2)C1` [Navitoclax, reference compound], for which the “induction of nuclear apoptosis / reduced viability (DAPI)” value in [15] is recorded as “distinct preference in inducing apoptosis”; in assay [11], “only minimal effectiveness”.

The record behind these values is paper PMC3831274 (Bioorganic & medicinal chemistry, 2013).
